The IC50 is the concentration at which inhibition is half-maximal. For orientation: efflux ratio means the permeability from basolateral to apical divided by that in the opposite direction, in the common usage. What is called AUC(0-t) is exposure summed from dosing to a finite time, without extrapolation to infinity. High values mean high exposure, low ones low exposure. In general, Tmax refers to the time from dosing to the highest level. What is called Cmax is the maximum level reached in the sampled fluid or tissue.

The values that follow come from ChEMBL document CHEMBL5046323, “Discovery of Phospholipase D Inhibitors with Improved Drug-like Properties and Central Nervous System Penetrance” (ACS Med Chem Lett, 2022).

One data set concerns the target T1, Phospholipase D1 (Homo sapiens, UniProt Q13393).
T1 sequence (Q13393 whole entry): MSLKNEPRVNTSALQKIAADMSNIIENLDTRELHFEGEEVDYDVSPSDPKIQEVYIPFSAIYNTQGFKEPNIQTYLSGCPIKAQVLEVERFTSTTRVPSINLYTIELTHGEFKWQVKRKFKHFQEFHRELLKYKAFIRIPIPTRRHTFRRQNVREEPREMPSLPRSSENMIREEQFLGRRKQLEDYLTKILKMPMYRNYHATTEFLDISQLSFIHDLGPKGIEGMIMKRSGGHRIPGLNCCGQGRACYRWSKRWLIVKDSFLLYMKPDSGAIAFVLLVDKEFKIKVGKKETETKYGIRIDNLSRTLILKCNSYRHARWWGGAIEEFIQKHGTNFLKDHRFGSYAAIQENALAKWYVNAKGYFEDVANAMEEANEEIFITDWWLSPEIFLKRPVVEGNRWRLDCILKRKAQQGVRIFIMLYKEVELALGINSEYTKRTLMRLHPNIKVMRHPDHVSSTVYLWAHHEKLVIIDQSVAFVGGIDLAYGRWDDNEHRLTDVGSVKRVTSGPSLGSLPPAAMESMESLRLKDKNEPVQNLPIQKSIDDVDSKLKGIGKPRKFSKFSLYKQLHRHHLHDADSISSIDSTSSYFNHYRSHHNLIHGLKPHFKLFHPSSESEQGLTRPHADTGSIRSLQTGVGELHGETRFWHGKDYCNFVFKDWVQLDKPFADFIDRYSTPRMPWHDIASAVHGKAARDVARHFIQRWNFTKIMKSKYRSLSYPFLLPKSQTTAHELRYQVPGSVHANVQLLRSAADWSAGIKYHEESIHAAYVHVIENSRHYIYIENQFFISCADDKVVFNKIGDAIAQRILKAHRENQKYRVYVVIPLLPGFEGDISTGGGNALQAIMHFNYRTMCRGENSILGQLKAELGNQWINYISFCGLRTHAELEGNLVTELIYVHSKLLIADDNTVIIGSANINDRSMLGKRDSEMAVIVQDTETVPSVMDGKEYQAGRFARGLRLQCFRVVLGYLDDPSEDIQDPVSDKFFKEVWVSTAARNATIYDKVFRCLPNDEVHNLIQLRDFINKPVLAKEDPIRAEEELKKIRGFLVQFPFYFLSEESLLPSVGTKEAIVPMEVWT
Nature of the data set: Inhibition of PLD1 (unknown origin) expressed in human HEK cells by immunoprecipitation assay. It counts as cell-based.

Data set [1] is described as follows: Microsomal stability in rat liver microsomes assessed as intrinsic clearance. It counts as ADME, Microsome. Conditions: read-out: CLH. A digest of the protocol:
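Intrinsic clearance (CLint) determined in rat or human liver microsomes.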

The next data set concerns MDR1 (P-gp). Nature of the data set: Efflux ratio of apparent permeability from basolateral to apical side over apical to basolateral side in dog MDCK-MDR1 cells. It counts as ADME, cell-based, Canis lupus familiaris. A digest of the protocol:
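Efflux ratio calculated as Papp(B–A)/Papp(A–B) across MDR1-transfected MDCK monolayers.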

A short description of data set [2]: Kinetic solubility of compound at pH 6.8. It counts as physicochemical. Conditions: buffer, read-out: Kinetic_solubility. The method in brief: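 Kinetic solubility measured at pH 6.8.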
Data set [3] is described as follows: Unbound clearance in iv dosed rat administered as cassette dose. It counts as ADME, organism-based. Conditions: in vivo. A digest of the protocol:
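Rat IV clearance from cassette dosing; unbound clearance calculated as CL/fu.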

In another data set the target is Cytochrome P450 2C19 (Homo sapiens, UniProt P33261). Nature of the data set: Inhibition of CYP2C19 (unknown origin). It counts as ADME.
Data set [4] is described as follows: Plasma protein binding in rat. It counts as ADME, cell-free.
Data set [5] in a line: Unbound brain-to-plasma concentration ratio in rat. Conditions: read-out: K(p,uu,brain). It counts as ADME. A digest of the protocol: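 Kpu,u is the ratio of free compound concentration in brain over free concentration in plasma at steady state, determined by rat infusion.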
Data set [6] in a line: AUClast in sc dosed C57BL/6 mouse by LC-MS/MS analysis. It counts as ADME, organism-based. On the set-up: route subcutaneous, time 0 - last. Conditions: in vivo.
Data set [7] can be described thus: Tmax in sc dosed C57BL/6 mouse by LC-MS/MS analysis. To be noted: in vivo. It counts as ADME, organism-based.
Data set [8] is described as follows: Cmax in sc dosed C57BL/6 mouse by LC-MS/MS analysis. It counts as ADME, organism-based. Also on record: route subcutaneous. To be noted: in vivo.
Data set [9] in a line: Plasma protein binding in sc dosed C57BL/6 mouse assessed as unbound fraction by LC-MS/MS analysis. It counts as ADME, organism-based. To be noted: in vivo.
Data set [10] is described as follows: Drug concentration in sc dosed C57BL/6 mouse liver measured after 15 mins by LC-FTICR-MS analysis. It counts as ADME, organism-based. To be noted: read-out: Ct. A digest of the protocol:
(§1)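 Mice dosed subcutaneously at 10 mg/kg 15, 30 or 60 min before injection of 1-butanol-d10; tissues (liver, brain) collected 15 min after butanol injection for compound levels.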

A short description of data set [11]: Drug concentration in sc dosed C57BL/6 mouse liver measured after 60 mins by LC-FTICR-MS analysis. It counts as ADME, organism-based. Conditions: read-out: Ct. The method in brief:
as §1

Data set [12] is described as follows: Drug concentration in sc dosed C57BL/6 mouse brain measured after 15 mins by LC-FTICR-MS analysis. Conditions: read-out: Ct. It counts as ADME, organism-based. The method in brief:
as §1

Data set [13] deals with Phospholipase D1 (Homo sapiens) (UniProt Q13393). In words: Inhibition of PLD1 in human Calu-1 cells assessed as reduction in d9-phosphobutanol formation by mass spectrometry-based transphosphatidylation assay.

Values after ≈ are worked out from the molar mass of the structure shown.

Sequence of Cytochrome P450 2C19 (P33261 whole entry): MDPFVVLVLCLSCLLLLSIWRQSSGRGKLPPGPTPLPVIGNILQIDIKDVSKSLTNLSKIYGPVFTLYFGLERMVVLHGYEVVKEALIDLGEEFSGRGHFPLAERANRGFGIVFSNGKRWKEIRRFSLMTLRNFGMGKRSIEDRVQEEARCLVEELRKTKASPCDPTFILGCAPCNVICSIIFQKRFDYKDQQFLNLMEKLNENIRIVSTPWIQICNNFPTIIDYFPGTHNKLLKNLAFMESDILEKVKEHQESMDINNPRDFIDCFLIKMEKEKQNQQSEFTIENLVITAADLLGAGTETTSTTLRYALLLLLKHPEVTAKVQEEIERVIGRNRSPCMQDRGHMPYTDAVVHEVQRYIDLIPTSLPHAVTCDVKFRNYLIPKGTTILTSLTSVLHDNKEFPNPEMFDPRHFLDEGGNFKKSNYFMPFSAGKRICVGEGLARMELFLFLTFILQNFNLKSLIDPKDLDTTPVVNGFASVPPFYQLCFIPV

With `C[C@@H]1CN(C(=O)[C@H](C)N2CCC(n3c(=O)[nH]c4ccccc43)CC2)C[C@@H](C)N1`, the IC50 at Phospholipase D1 was 44 nM; against Cytochrome P450 2C19, more than 10000 nM; in data set [13] it was 6 nM. Further, the CLint scaled in data set [1] was 64 mL/min/kg. For the same compound, the efflux ratio in the data set with MDR1 (P-gp) was 9.2. In addition, the solubility kinetic in data set [2] was found to be 72.6 µg/mL (≈ 188 µM). Moreover, the CL free in [3] came out at 84 mL/min/kg. In [4], this compound gave a PPB of 36.3%. For the same compound, the Kp uu in [5] worked out at 0.8. In addition, the AUC(0-t) in data set [6] came out at 7990 ng·h/mL. Further, the Tmax in [7] is 26.4 min. Besides, the highest level in [8] (Cmax) was 2960 ng/mL. In addition, the Fu in data set [9] amounted to 17.5%. In addition, the figures for the concentration at 0.25 h in data set [10] and in [12] were 4550 ng/g and 83.8 ng/g, respectively. Besides, in [11], the concentration at 1 h was 7380 ng/g.
